This passage reports cytotoxicity results from ChEMBL document CHEMBL4513216, “Probing the Open Global Health Chemical Diversity Library for Multistage-Active Starting Points for Next-Generation Antimalarials” (ACS Infect Dis, 2020).

This data set is described as follows: Toxicity liver stage against HepG2, at 10uM. The format is cell-based. Set-up: test concentration 10 uM, cell line HepG2-A16-CD81EGFP. The conditions noted are these: human, HepG2-A16-CD81EGFP cells; read-out: INHIBITION
The essentials:
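Uninfected HepG2-A16-CD81EGFP cells, 3 × 10^3 per well, 1536-well, plated on prespotted compound at 10 μM final, parasite-free screening media added to match infected plates; puromycin 10 μM positive, DMSO 0.5% negative; run in parallel with 48 h PbLuc assay at 37 °C, 5% CO2; viability by CellTiter-Glo luminescence, normalized to controls.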
Consider `O=C1CCC(=O)c2oc3ccccc3c2N1`, for which the cytotoxicity at 10 µM was determined as 4.34%.

As for `Cc1cccc(O[C@H]2COCCN(C3CCC3)C2)n1`, the cytotoxicity at 10 µM is -4.81%.

As for `CN1CCOC[C@H]1c1nc(-c2ccccc2)c[nH]1`, the cytotoxicity at 10 µM was -7.24%.

As for `COc1ccc(-c2noc([C@@H](C)NC(=O)NC(C)(C)C)c2C(=O)O)cc1`, the cytotoxicity at 10 µM is -1.63%.

As to `COc1ccc(CN2C[C@H]3CN(C(=O)c4ccno4)CCN3C2=O)cc1`, the cytotoxicity at 10 µM was -4.23%.

For `CN1[C@@H](CCC(=O)NCc2ccc(F)cc2)CNC(=O)[C@H]2NCC[C@H]21`, the cytotoxicity at 10 µM came to 7.6%.

For `Cc1cccc(CNC[C@H]2Cn3cc(-c4ccccc4)nc3CO2)n1`, the cytotoxicity at 10 µM is -2.59%.

As for `COc1cccc(-c2nc(C)c(C(=O)N[C@H](CO)CC(C)C)s2)c1`, the cytotoxicity at 10 µM came out at 5.08%.

Regarding `Cc1nn2cnnc2c(C)c1CCC(=O)Nc1nnc(C(C)C)s1`, the cytotoxicity at 10 µM was -3.25%.

Consider `Cn1c(-c2ccccc2)nn(CCNS(=O)(=O)c2ccccc2Cl)c1=O`, for which the cytotoxicity at 10 µM was -2.85%.

Take `Cn1cnc2c1C(C(=O)N1CCCC1)N(S(C)(=O)=O)CC2` (stereo not given): the cytotoxicity at 10 µM worked out at 6.22%.

Turning to `O=C1NCCO[C@H]2CN(C(=O)CCc3ccc(Cl)cc3)CC[C@@H]12`, the cytotoxicity at 10 µM was 11.1%.

As for `O=C(c1cc(-n2cccc2)ccc1Cl)N1CCC2(CC1)OCCO2`, the cytotoxicity at 10 µM was -7.58%.

Regarding `CCC(=O)NCCNC(=O)c1nn(C)c(C)c1Cl`, the cytotoxicity at 10 µM was 5.05%.

As to `CN1CCCCC(C2CCN(S(=O)(=O)c3cn(C)cn3)CC2)C1=O` (stereo not given), the cytotoxicity at 10 µM was 3.13%.

On to `CC(C)(C)c1ccc(C(=O)NCCCNC(=O)c2cnccn2)cc1`, for which the cytotoxicity at 10 µM worked out at 6.58%.

As for `Cc1n[nH]c(C)c1CC(=O)N1CCC(O)(CN2CCOCC2)C1` (stereo not given), the cytotoxicity at 10 µM came to 3.1%.

`CNc1cc(C(=O)N2CCOC(C(=O)NC3CCCC3)C2)ccn1` (stereo not given): the cytotoxicity at 10 µM worked out at 8.16%.

For the compound `CO[C@H]1CN(S(=O)(=O)c2ccc(F)cc2)C[C@@]12CCCO2`, the cytotoxicity at 10 µM was found to be 13.2%.

In the case of `CC(C(=O)N(Cc1ccc(C#N)cc1)CC(F)(F)F)S(C)(=O)=O` (stereo not given), the cytotoxicity at 10 µM is -2.6%.

On to `O=C1CC(N(C(=O)Cc2csc(-c3ccccc3)n2)C2CC2)C(=O)N1` (stereo not given), for which the cytotoxicity at 10 µM is 3.51%.

Consider `O=c1[nH]cnc2c1CCN(S(=O)(=O)c1cccc(OC(F)(F)F)c1)C2`, for which the cytotoxicity at 10 µM is -2.87%.

As to `Cc1cc(C(=O)N2CCNC(=O)C2)c(C)n1CC(F)(F)F`, the cytotoxicity at 10 µM is 0.962%.

With `CN1CCN(CCOc2ccc(NC(=O)c3ccc[nH]3)cc2)CC1`, the cytotoxicity at 10 µM was -3.26%.

Regarding `CC(C)(C)C1CCC(O)(CNC(=O)CCS(C)(=O)=O)CC1` (stereo not given), the cytotoxicity at 10 µM is 6.51%.

Regarding `COc1ccc(Cl)cc1CCNC(=O)NCc1ncnn1C`, the cytotoxicity at 10 µM is 2.06%.

Regarding `CC(NC(=O)N1CCCCCC1)c1ccc(S(N)(=O)=O)cc1` (stereo not given), the cytotoxicity at 10 µM is -6.06%.

Turning to `CN1N=C(C(=O)N2CCN(c3ncccc3Cl)CC2)CCC1=O`, the cytotoxicity at 10 µM came to 0.0793%.

In the case of `O=C(NCCC(=O)N1CCCC1)C(OC1CCCC1)c1ccccc1` (stereo not given), the cytotoxicity at 10 µM is -4.36%.

With `CCNC(=O)NC(=O)CNc1cc(C(=O)OC)cc(C(F)(F)F)c1`, the cytotoxicity at 10 µM is -7.03%.

As for `CN1CCCN(c2nc3c(cnn3C(C)(C)C)c(=O)[nH]2)CC1`, the cytotoxicity at 10 µM is -11.9%.

As to `CC(C)c1nc(C2CCCN(c3ncccn3)C2)no1` (stereo not given), the cytotoxicity at 10 µM amounted to 12.4%.

For `O=C(NCC(O)COc1ccccc1)C1(c2ccc(F)cc2)CC1` (stereo not given), the cytotoxicity at 10 µM worked out at 1.3%.

For the compound `c1cc(-c2noc(-c3cc(C4CC4)on3)n2)cc(N2CCCCC2)n1`, the cytotoxicity at 10 µM came to 4.64%.

For the compound `CCCNC(=O)CN1CCN(c2nc(CC)ns2)CC1`, the cytotoxicity at 10 µM is -3.53%.

Regarding `O=C(CNc1cc2c(cc1Cl)OCCO2)NCC(F)(F)F`, the cytotoxicity at 10 µM was 0.49%.

As for `CN(C)C(=O)CCS(=O)(=O)Cc1coc(-c2ccc(F)cc2)n1`, the cytotoxicity at 10 µM is -2.26%.

Regarding `O=C(CNc1cc(Br)ccc1Br)NC1CCS(=O)(=O)C1` (stereo not given), the cytotoxicity at 10 µM is -5.88%.

As for `CC1CCN(C(=O)C(C)N2CCN(c3nccs3)CC2)CC1` (stereo not given), the cytotoxicity at 10 µM was 0.583%.

Turning to `CC(=O)N1CCN(C(=O)CNc2ccc3sccc3c2)CC1`, the cytotoxicity at 10 µM came to 0.335%.

On to `CCN(Cc1cnn(C)c1)C(=O)c1ccccc1O`, for which the cytotoxicity at 10 µM was 1.89%.

Turning to `O=C(CSc1nnc[nH]1)NCc1sccc1Br`, the cytotoxicity at 10 µM was found to be 0.388%.

Turning to `N#Cc1ccc(N2CCN(c3ccc4nncn4n3)CC2)nc1`, the cytotoxicity at 10 µM is -13.3%.

For `O=c1oc(-c2cccs2)nn1CC(O)c1ccc(F)cc1` (stereo not given), the cytotoxicity at 10 µM is 20.4%.

Turning to `CC(OCC(F)(F)F)C(=O)N1CCCCC1` (stereo not given), the cytotoxicity at 10 µM is -3.45%.

Consider `CCn1cncc1-c1nc2c([nH]1)CC(C)(C)CNC2=O`, for which the cytotoxicity at 10 µM worked out at 7.51%.

In the case of `Cc1noc(C)c1CNC(=O)c1cn(CCC2CCCCN2)nn1` (stereo not given), the cytotoxicity at 10 µM was 0.872%.

With `CC(C)C(=O)N1CCN(C(=O)c2cc(Cl)no2)[C@H]2CS(=O)(=O)C[C@H]21`, the cytotoxicity at 10 µM came to 8.48%.

As for `COc1ccc(C(C(=O)O)N(C)Cc2ccon2)cc1Cl` (stereo not given), the cytotoxicity at 10 µM was -5.02%.

Consider `Cc1cc(CN2CCN(C(=O)C3CCC3)[C@@H]3CS(=O)(=O)C[C@@H]32)ccc1F`, for which the cytotoxicity at 10 µM was determined as 0.66%.

For the compound `Cc1ccc(C(=O)N2CCc3ncccc3C2)cc1N1CCNC1=O`, the cytotoxicity at 10 µM was -4.33%.

As to `c1cnnc(-c2noc(COCC3CCCO3)n2)c1` (stereo not given), the cytotoxicity at 10 µM is 2.66%.

On to `CCn1nc(C)c(CN(CCOC)C(=O)c2cnc(C)nc2O)c1C`, for which the cytotoxicity at 10 µM is -2.27%.

For the compound `COc1cccc(N2CCN(Cc3ccc4ccn(C)c4c3)CC2=O)c1`, the cytotoxicity at 10 µM amounted to 17.3%.

In the case of `CCc1nc(C)c([C@H]2CN(C)C[C@@H]2C(=O)Nc2ccc3[nH]ncc3c2)[nH]1`, the cytotoxicity at 10 µM was -1.67%.

As for `COC(=O)c1ccc2ccn(CC3CCCCO3)c(=O)c2c1` (stereo not given), the cytotoxicity at 10 µM is -0.551%.

For the compound `CN1CCCN(C(=O)c2cnc(C(C)(C)C)nc2O)CC1`, the cytotoxicity at 10 µM is -0.0816%.

Consider `CN(Cc1cc(-c2ccncc2)no1)Cc1nccn1C`, for which the cytotoxicity at 10 µM is 0.884%.

As to `CN(C)CCNc1cc(-c2ccc[nH]c2=O)c2cc[nH]c2n1`, the cytotoxicity at 10 µM amounted to 9.26%.

On to `Cc1nc(C)n(CCNC(=O)C(C)n2ccnc2C(C)C)n1` (stereo not given), for which the cytotoxicity at 10 µM is -6.57%.

On to `Cc1ccsc1[C@@H]1CCN(C(=O)CCOc2ccccc2)C[C@H]1O`, for which the cytotoxicity at 10 µM is -0.602%.

`CC(C)N1CCCC(CN(C)c2ccc(Cn3ccnc3)cn2)C1` (stereo not given): the cytotoxicity at 10 µM is -127%.

Regarding `CC(C)(C)c1ncc2c(n1)CN(C(=O)c1ccncc1)C2`, the cytotoxicity at 10 µM was -12.5%.

`Cn1c(Cn2ccnc2)nnc1C1CCN(Cc2cccnc2N)CC1`: the cytotoxicity at 10 µM is -8.37%.

As to `CCOc1ncccc1CNc1nnc(C)c(C)c1C#N`, the cytotoxicity at 10 µM was -12.1%.

Take `Cc1ccc(C(=O)Nc2cc(C(C)C)n[nH]2)cn1`: the cytotoxicity at 10 µM is 55.8%.

`Cn1ccc(C(=O)N2CCN(CCc3ccccc3)CC2)cc1=O`: the cytotoxicity at 10 µM is 5.8%.

Consider `c1csc(CN2CCC3(COCCN(CC4CC4)C3)C2)n1` (stereo not given), for which the cytotoxicity at 10 µM is 1.44%.

`CCS(=O)(=O)N1C[C@H]2CCC[C@@]2(COc2ccccn2)C1`: the cytotoxicity at 10 µM was -4.09%.

`COCCN1C[C@@H]2CC[C@H]1CN(Cc1cc(=O)c3cc(C)ccc3[nH]1)C2`: the cytotoxicity at 10 µM was -5.31%.
